Test results as given in ChEMBL document CHEMBL3421610, “Antimalarial activity of 4-amidinoquinoline and 10-amidinobenzonaphthyridine derivatives” (J Med Chem, 2015).
Values after ≈ are worked out from the molar mass of the structure shown. Active and inactive are the calls of the source. The rule behind the calls is not given here.

Tests used:
[1] = Half life in human liver microsomes at 1 uM by LC/MS analysis; assay type: ADME
Summary of the method: (§1)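 Compound at 1 µM final, diluted from […], with 0.5 mg/mL pooled human or mouse liver microsomes, NADP, MgCl2 and 0.1 M PBS pH 7.4. Reaction started with 1 U/mL G6PD and shaken at 37 °C. Aliquots quenched in cold acetonitrile at 0, 10, 20, 30 and 60 min and quantified by LC/MS. Half-life from log plot of total ion chromatogram area remaining.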

[2] = Half life in mouse liver microsomes at 1 uM by LC/MS analysis; assay type: ADME; summary of the method: as §1
[3] = tested on: Plasmodium falciparum; assay: Antimalarial activity against chloroquine-sensitive Plasmodium falciparum D6 assessed as growth inhibition after 18 hrs by [3H]-hypoxanthine uptake assay; assay type: functional, organism-based
Summary of the method: (§2)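 P. falciparum clones D6, W2 and TM91C235; modified semiautomated microdilution. Compounds in DMSO, diluted in RPMI 1640 with 10% human plasma, tested over (1.56-100) x 10^-9 M; final DMSO 0.25-0.5%. Inoculum 0.5% parasitemia, 1% hematocrit. 24 h incubation, then [3H]-hypoxanthine added, further 18 h. Harvested and read by scintillation counting; IC50 by nonlinear regression.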

[4] = tested on: Plasmodium falciparum; assay: Antimalarial activity against chloroquine-resistant Plasmodium falciparum W2 assessed as growth inhibition after 18 hrs by [3H]-hypoxanthine uptake assay; assay type: functional, organism-based; summary of the method: as §2
[5] = tested on: Plasmodium falciparum; assay: Antimalarial activity against chloroquine-resistant Plasmodium falciparum C235 assessed as growth inhibition after 18 hrs by [3H]-hypoxanthine uptake assay; assay type: functional, organism-based; summary of the method: as §2
[6] = tested on: HepG2; assay: Cytotoxicity against human HepG2 cells after 48 hrs by MTT assay; assay type: cell-based; details: HepG2, 48 h
Summary of the method: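 HepG2 cells in supplemented MEM, plated at 9570 cells/well in 384-well format and incubated overnight at 37 °C, 5% CO2. Twelve duplicate 1.6-fold dilutions, 57–10,000 ng/ml, incubated 48 h. MTT added for 1 h at room temperature in the dark, formazan dissolved in acidified isopropanol, absorbance read. IC50 by sigmoidal variable-slope nonlinear regression; tryptanthrin control.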

[7] = biological target: hERG (KCNH2) (Homo sapiens, UniProt Q12809); assay: Inhibition of human ERG expressed in CHL cells assessed as tail current at 10 uM after 7 mins by patch clamp assay relative to control; assay type: cell-based; details: CHL cells expressing human ERG
hERG (KCNH2), sequence (Q12809 whole entry): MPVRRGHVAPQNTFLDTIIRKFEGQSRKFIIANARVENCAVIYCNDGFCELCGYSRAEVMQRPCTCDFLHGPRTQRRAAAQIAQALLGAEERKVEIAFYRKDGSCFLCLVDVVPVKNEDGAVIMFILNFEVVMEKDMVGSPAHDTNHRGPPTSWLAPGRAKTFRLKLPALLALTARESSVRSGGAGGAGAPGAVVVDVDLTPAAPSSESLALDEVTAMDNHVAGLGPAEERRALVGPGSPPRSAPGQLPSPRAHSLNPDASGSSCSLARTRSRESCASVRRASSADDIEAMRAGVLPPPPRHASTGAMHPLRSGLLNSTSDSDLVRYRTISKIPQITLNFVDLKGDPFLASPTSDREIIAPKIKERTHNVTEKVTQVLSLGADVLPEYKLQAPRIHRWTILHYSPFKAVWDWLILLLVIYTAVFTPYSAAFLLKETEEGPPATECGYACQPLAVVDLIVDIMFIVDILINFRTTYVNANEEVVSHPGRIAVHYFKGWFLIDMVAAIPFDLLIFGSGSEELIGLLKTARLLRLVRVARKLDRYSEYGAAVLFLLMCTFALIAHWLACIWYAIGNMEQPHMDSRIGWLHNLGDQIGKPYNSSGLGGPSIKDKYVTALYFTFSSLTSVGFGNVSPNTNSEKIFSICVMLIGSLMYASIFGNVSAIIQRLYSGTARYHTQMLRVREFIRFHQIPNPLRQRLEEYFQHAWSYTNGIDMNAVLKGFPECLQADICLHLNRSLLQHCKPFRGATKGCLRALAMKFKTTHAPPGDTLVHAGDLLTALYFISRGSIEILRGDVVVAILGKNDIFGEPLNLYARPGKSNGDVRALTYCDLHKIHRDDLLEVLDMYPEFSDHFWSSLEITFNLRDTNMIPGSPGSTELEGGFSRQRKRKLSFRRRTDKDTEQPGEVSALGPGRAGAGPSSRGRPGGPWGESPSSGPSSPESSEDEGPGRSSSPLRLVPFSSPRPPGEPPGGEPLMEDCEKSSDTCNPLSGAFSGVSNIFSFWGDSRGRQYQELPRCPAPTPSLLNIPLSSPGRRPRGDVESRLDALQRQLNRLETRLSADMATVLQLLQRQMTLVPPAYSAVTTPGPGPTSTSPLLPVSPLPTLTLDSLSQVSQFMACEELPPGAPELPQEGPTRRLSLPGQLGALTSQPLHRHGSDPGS

[8] = tested on: Plasmodium berghei; assay: Antimalarial activity against erythrocytic stage of chloroquine resistant Plasmodium berghei ANKA infected in mouse assessed as cure rate at 60 mg/kg, po qd administered on day 3, 4 and 5 post infection measured 3 times per week for 30 days, starting from day 3 by Thompson test; assay type: functional, organism-based; parameters: dose 60 mg/kg
Summary of the method: (§3)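 Male mice of 16-20 g inoculated intraperitoneally with 5 x 10^6 erythrocytes infected with CQ-resistant P. berghei ANKA. Drug given orally as a suspension once daily on days 3, 4 and 5 post-infection, five mice per dose. Blood films from day 3, three times weekly for 30 days. Cure means parasite-negative on day 30 or surviving 30 days. Mice losing >20% body weight sacrificed.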

[9] = tested on: Plasmodium berghei; assay: Antimalarial activity against erythrocytic stage of chloroquine resistant Plasmodium berghei ANKA infected in mouse assessed as cure rate at 15 mg/kg, po qd administered on day 3, 4 and 5 post infection measured 3 times per week for 30 days, starting from day 3 by Thompson test; assay type: functional, organism-based; parameters: dose 15 mg/kg; summary of the method: as §3
[10] = tested on: Salmonella typhi; assay: Mutagenicity in Salmonella typhi by Ames test; assay type: toxicity, organism-based; details: salmonella enterica subsp. enterica […]
[11] = tested on: Mus musculus; assay: Toxicity in mouse infected with erythrocytic stage of chloroquine resistant Plasmodium berghei ANKA up to 160 mg/kg, po qd administered on day 3, 4 and 5 post infection measured over 30 days; assay type: organism-based, Erythrocyte; parameters: dose 160 mg/kg, route oral; details: in vivo, 720 h
Summary of the method: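 Male mice of 16-20 g infected intraperitoneally with CQ-resistant P. berghei ANKA (5 x 10^6 infected erythrocytes). Oral dosing once daily on days 3-5, five mice per group. Animals followed for 30 days by blood films; mice losing >20% body weight sacrificed.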

[12] = tested on: Plasmodium berghei; assay: Antimalarial activity against erythrocytic stage of chloroquine resistant Plasmodium berghei ANKA infected in mouse assessed as cure rate at 160 mg/kg, po qd administered on day 3, 4 and 5 post infection measured 3 times per week for 30 days, starting from day 3 by Thompson test; assay type: functional, organism-based; parameters: dose 160 mg/kg; summary of the method: as §3
[13] = Elimination half life in ICR mouse at 80 mg/kg, po; assay type: ADME, organism-based; parameters: dose 80 mg/kg, route oral; details: in vivo, read-out: beta t1/2 (converted)
Summary of the method: (§4)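 Male 7-week-old ICR mice, 23–28 g, given a single intragastric dose of 80 mg/kg in DD water (100 µL/20 g). Three mice per time point; whole blood taken by cardiac puncture into lithium heparin tubes and spun to plasma. Parameters come from plasma concentration–time curves of parent drug. t1/2 = ln2/kel from the log plot. AUC by linear trapezoidal rule, extrapolated to infinity; MRT = AUMC/AUC.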

[14] = Tmax in ICR mouse at 80 mg/kg, po; assay type: ADME, organism-based; parameters: dose 80 mg/kg, route oral; details: in vivo; summary of the method: as §4
[15] = Cmax in ICR mouse at 80 mg/kg, po; assay type: ADME, organism-based; parameters: dose 80 mg/kg, route oral; details: in vivo; summary of the method: as §4
[16] = AUClast in ICR mouse at 80 mg/kg, po; assay type: ADME, organism-based; parameters: time 0 - last, dose 80 mg/kg, route oral; details: plasma
[17] = AUCinfinity in ICR mouse at 80 mg/kg, po; assay type: ADME, organism-based; parameters: time infinity, dose 80 mg/kg, route oral; details: plasma; summary of the method: as §4
[18] = Apparent volume of distribution during terminal phase in ICR mouse at 80 mg/kg, po; assay type: ADME, organism-based; parameters: dose 80 mg/kg, route oral; details: in vivo, read-out: Vz/F
[19] = Apparent oral clearance in ICR mouse at 80 mg/kg; assay type: ADME, organism-based; parameters: dose 80 mg/kg, route oral; details: in vivo
[20] = Mean residence time in ICR mouse at 80 mg/kg, po; assay type: ADME, organism-based; parameters: dose 80 mg/kg, route oral; details: in vivo; summary of the method: as §4
[21] = tested on: Plasmodium berghei; assay: Antimalarial activity against erythrocytic stage of chloroquine resistant Plasmodium berghei ANKA infected in mouse assessed as cure rate at 120 mg/kg, po qd administered on day 3, 4 and 5 post infection measured 3 times per week for 30 days, starting from day 3 by Thompson test; assay type: functional, organism-based; parameters: dose 120 mg/kg; summary of the method: as §3
[22] = tested on: Plasmodium berghei; assay: Antimalarial activity against erythrocytic stage of chloroquine resistant Plasmodium berghei ANKA infected in mouse assessed as parasite clearance at 160 mg/kg, po qd administered on day 3, 4 and 5 post infection measured on day 2 to 7 post last dose; assay type: functional, organism-based; parameters: dose 160 mg/kg
Summary of the method: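 Male mice of 16-20 g inoculated intraperitoneally with 5 x 10^6 erythrocytes infected with CQ-resistant P. berghei ANKA. Drug given orally as a suspension once daily on days 3, 4 and 5 post-infection, five mice per dose. Parasitemia followed by blood films from day 3, three times weekly for 30 days; infected untreated mice served as negative controls.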

[23] = tested on: Plasmodium falciparum; assay: Potency index, ratio of chloroquine IC50 to compound IC50 for chloroquine-resistant Plasmodium falciparum W2; assay type: functional

Structure (SMILES)	half-life at 1 µM [1]	half-life at 1 µM [2]	IC50 [3]	IC50 [4]	IC50 [5]	IC50 [6]	inhibition at 7 min, 10 µM [7]	Activity [11]	Activity [12]	Activity [21]	Activity [22]	further results
COc1ccc2nc3cc(Cl)ccc3c(N/C(=N/CCCN(C)C)c3ccc(Cl)cc3)c2n1	32 min	> 60 min	2.8 nM	6.6 nM	4.3 nM	2.51 µg/mL (≈ 5.2 µM)	77%	Non-toxic	–	–	–	Activity [8]: Active; Activity [9]: Active; Activity [10]: Non-toxic
CCN(CC)CCCN/C(=N\c1ccnc2cc(Cl)ccc12)C(C)C	> 60 min	> 60 min	22 nM	42 nM	25.8 nM	> 24.2 µg/mL	–	Non-toxic	Active	–	–	half-life [13]: 400 min; Tmax [14]: 30 min; Cmax [15]: 696 ng/mL; AUC(0-t) [16]: 3510 ng·h/mL; AUC(0-inf) [17]: 3620 ng·h/mL; Vd/F [18]: 214 L/kg; CL/F [19]: 371 mL/min/kg; MRT [20]: 7.64 h
COc1ccc2nc3cc(Cl)ccc3c(N/C(C)=N/CCCN3CCCCC3)c2n1	14 min	15 min	8 nM	24.9 nM	13.1 nM	2.81 µg/mL (≈ 6.59 µM)	94.5%	Non-toxic	–	Active	–	–
COc1ccc2nc3cc(Cl)ccc3c(N/C(C)=N/CCCN(C)C)c2n1	> 60 min	42 min	26 nM	100 nM	51.3 nM	18.1 µg/mL (≈ 46.8 µM)	91.5%	Non-toxic	–	Active	–	–
C/C(=N/c1ccnc2cc(Cl)ccc12)NCCCCN1CCCCC1	> 60 min	> 60 min	62 nM	126 nM	64 nM	9.81 µg/mL (≈ 27.3 µM)	–	Non-toxic	inactive	–	Active	–
C/C(=N/c1ccnc2cc(Cl)ccc12)NC1CCN(C(C)C)CC1	> 60 min	> 60 min	108 nM	166 nM	134 nM	5.71 µg/mL (≈ 16.6 µM)	–	Non-toxic	inactive	–	Active	–
CCN(CC)CCCN/C(=N\c1ccnc2cc(Cl)ccc12)c1ccccc1	21 min	16 min	1.8 nM	7.2 nM	3.3 nM	5.08 µg/mL (≈ 12.9 µM)	100%	–	–	–	–	Ratio IC50 [23]: 50
CCN(CC)CCCCN/C(C)=N\c1ccnc2cc(Cl)ccc12	> 60 min	> 60 min	24.9 nM	98.3 nM	26 nM	2.68 µg/mL (≈ 7.73 µM)	–	Non-toxic	inactive	–	Active	–
COc1ccc2nc3cc(Cl)ccc3c(N/C(=N/CCCN(C)C)c3ccccc3)c2n1	18 min	44 min	1.8 nM	1.98 nM	1.7 nM	5.78 µg/mL (≈ 12.9 µM)	48.9%	Non-toxic	–	Active	–	Activity [8]: Active
